In the RNAGym collection of RNA variant scans (doi:10.1126/science.aae0568) one finds yeast fitness data, which are given here for 37 variants.

Variants at the floor of the assay were thinned out.

Sequences and labels used below:
B1: tRNA (parent)
chain: GUUCCGUUGGCGUAAUGGUAACGCGUCUCCCUCCUAAGGAGAAGACUGCGGGUUCGAGUCCCGUACGGAACG

The data set covers variants of B1. In words: yeast fitness relative to wild type (ratio to wild type); higher = fitter; tRNA-Arg(CCU), competitive growth, 37 C, YPD. Put shortly:
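Gene amplicons from the start population and from each of six end populations were read by 100-nucleotide paired-end sequencing. Those end populations came from pooled Saccharomyces cerevisiae strains carrying tRNA-Arg(CCU) gene variants at the native locus, competed in YPD at 37°C for 24 hours. Fitness relative to wild type was worked out from changes in genotype frequencies. Genotypes needed ≥ 100 starting reads, and estimates < 0.5 were set to 0.5.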
With GUUCCGUCGGCGUAAUGGUAACGCGUCACCCUCCUAAGGAGAAGACUGCGGGUUCGAGUCCCGUACGGAACG [U8C U28A], the yeast fitness turned out to be 0.901.
Turning to GUUCCGUGGGCGUAAUGGUAUCGCGUCUCCCUCCUAAGGAGAAGACUGCGGGUUCAAGUCCCGUACGGAACG [U8G A21U G56A], the yeast fitness is at most 0.5.
To GUUCCGUGGGCGUAAUGGUAACGCGUCUCCCUCCUAAGGAGAAGUCUGCAGGUUCGAGUCCCGUACGGCACG [U8G A45U G50A A69C] belongs at most 0.5; to GUUCCGUCGGCGUAAUGGAAACGCGUCUCCCUCCUAAGGAGAAGACUGCGGGUUCGCGUCCCGAACGGAACG [U8C U19A A57C U64A], at most 0.5.
For the variant GUUCCGUGGGCGUAAUGGUAACGCGUCUCCCUCCUAAGGAGAAGACUGCGGGUUCGAGUCCCGUACGGAUCG [U8G A70U], the yeast fitness worked out at 0.59.
Turning to GUUCCGUCGGCGUAAUGGUAACGCGUCGCCCUCCUAAGGAGAAGAGUGUGGGUUCGAGUCCCGUACGGCACG [U8C U28G C46G C49U A69C], the yeast fitness was at most 0.5.
To GUUCCGUGGGGGUAAUGGUAACGCGUCUCCCACCUAAGGAGAAGACUGCGGGUUCGAGUCCCGUACGGAACG [U8G C11G U32A] belongs 0.642; to GUUCCGUGGGCGUAAUGGUAACGCGUCUCCCUGCUAAGGAGAAGACUGCGGGUACGAGACCCGUACAGAACG [U8G C33G U54A U59A G67A], at most 0.5; to GUUCCGUGGGCGUUUUGGUCACGCGUCUCCCUCCUAAGGAGAAGACUGCGGGUUCGAGUUCCGUACGGCACG [U8G A14U A15U A20C C60U A69C], at most 0.5.
To GUUCCGUGGGCGUAGUGGUAACGUGUCUGCCUCCUAAGGAGAAGCCUGCGGGUUCGAGUACCGUACGGAACG [U8G A15G C24U C29G A45C C60A] belongs 0.551; to GUUCCGUCGGCGUAAUGGUAACGCGUCUCCCCCCUAAGGAGAAGAGUGCGGGUUCGAGUCCCGUACCGAACG [U8C U32C C46G G67C], at most 0.5; to GUUCCGUGGGCGUAAUGGUGACGCGUCUCCCUCCUAAGGAGAAGACGGCGGGUUCGGGUCCCGUACGGAACG [U8G A20G U47G A57G], 0.654.
Under GUUCCGUCGGCGUAAUGGUAACGCGUCCCGGUCCUAAGGAGAAGACUGCGGGUUCGAGUCCCGUCCGGAACG [U8C U28C C30G C31G A65C] stands at most 0.5; under GUUCCGUGGGCGUAAUGGUAACGCGUCUCCCUCCUACGGAGAAGACUGCGGCUUCGACUCCCGUACGGAACG [U8G A37C G52C G58C], at most 0.5; under GUUCCGUGGGCGUAAUGGUAACGCGUCUCCCUCCUAAGGUGAAGACUGCGGAUUCGAGUCCCGUACGGUACG [U8G A40U G52A A69U], at most 0.5.
For the variant GUUCCGUCGGCGUAAUGGUAACGCGUCUCCCGCCUAAGGAGAAGACUGGGGGUUCGAGUCCCGUACGGAACG [U8C U32G C49G], the yeast fitness was at most 0.5.
Under GUUCCGUGGGCGUAAUGGUAACGCGUCUCCCUCCUAAGGAGACGACUGCGGGUUCGAGUCUCGUACGGAACG [U8G A43C C61U] stands at most 0.5; under GUUCCGUGGGCGUAAUGGUAACGCGUAUCCCUCCUAAGGAGAAGACUGCGGGUUCGAGUCACGUACAGAACG [U8G C27A C61A G67A], at most 0.5; under GUUCCGUGGGCGUAAUGGUAACGGGUCUCCCUGCUUAGGAGAAGACUGGGGGUUCGAGUCCGGUAGGGCACG [U8G C24G C33G A36U C49G C62G C66G A69C], 0.602.
For GUUCCGUGGGCGUAAUGGUACCGCGUCUCCCUCCUAAGGAGAAGACUGCGGGUUCCAGUCCCGUACGGAACG [U8G A21C G56C], the yeast fitness came to 0.766.
On to GUUCCGUGGGCGUAAUGGUGACGCGUCUCCCUCCUAAGGAGAAGACUGCGGGUUCGAGUGACGUACGGAACG [U8G A20G C60G C61A], for which the yeast fitness was at most 0.5.
Consider GUUCCGUGGGCGUAAUGGUAAGGCGUCUCCCUCCUAAGGAGAAGACUACGGGUUCGAGUACCGCACGGCACG [U8G C22G G48A C60A U64C A69C], for which the yeast fitness came to 0.561.
To GUUCCGUGGGCGUAAUGGUAGCGCGUAUCCCUCCAAAGGAGAAGACUGCGGGUUCGAGUCCAGUCCGGAACG [U8G A21G C27A U35A C62A A65C] belongs 0.568.
As to GUUCCGUGGGCGUGAUGGUAGCGCGUAUCCCUCCAAAGGAGAAGACUGCGGGUUCGAGUCCAGUCCGGAACG [U8G A14G A21G C27A U35A C62A A65C], the yeast fitness is at most 0.5.
Turning to GUUCCGUGGGCGUAAUGGUAACGCGUAUCCCUCCUAAGGAGAAGACUGCGGGUUCGAGUCACGUACGGAACG [U8G C27A C61A], the yeast fitness is at most 0.5.
To GUUCCGUCGGCGUAAUGGUAACGCGUCGCGCUCCUAAGGCGUAGACUGCGGGUUCGAGUCCCGUACGGAACG [U8C U28G C30G A40C A42U] belongs 0.54; to GUUCCGUGGGAGUAAUGGUAACGAGUCUACCUCUUAAGGAGAAGACUGCGGGUUCGAGUCGCGUCCGGAACG [U8G C11A C24A C29A C34U C61G A65C], at most 0.5; to GUUCCGUGGGUGUAACGGUAACGCGUCUCCCUCCUAAGGAGUAGACUGCGGGUUCGAGUCCCGUACGGAACG [U8G C11U U16C A42U], 0.749.
Consider GUUCCGUGGGCGUAAUGGUAACGGGUCUCCCUCCUAAGGAAAAGACUGCGGGUUCGAGUCCCGUACGGUACG [U8G C24G G41A A69U], for which the yeast fitness is at most 0.5.
To GUUCCGUGGGCGUAAUGGUAAUGCGUCCCCCUCCUAAGGAGAAGACUGCGGGUUCGAGUCCAGUACGGAACG [U8G C22U U28C C62A] belongs at most 0.5.
With GUUCCGUGGGCGUAAUGGUAACGCGUCUCCCUCCUAUGGAGAAGACUGCGGGUUCGAGUCCCGUAUGGAACG [U8G A37U C66U], the yeast fitness was at most 0.5.
Under GUUCCGUCGGCGUAAUGGUAACGCGUCUCCCCCCUAAGGAGAAAACUGCGGGUUCAAGUCCCGUACGGAACG [U8C U32C G44A G56A] stands at most 0.5; under GUUCCGUGGGCGUAAUGGUAACGUGUCUCCCUCCUAAGGAGAAGACUGCGGGUUCGAGUCCCGUACGGAACG [U8G C24U], 0.626; under GUUCCGUGGGCGUAAUGGUACCGCGUCUCCCUCCUAAGGAGAAGACUGCAGGUUCAAGUCCCGUACGGAACG [U8G A21C G50A G56A], at most 0.5.
In the case of GUUCCGUCGGCGUAAUGGUAACGCGUCUCCCUCCUAAGGAGAAGACCGCGGGUUCGAGUCCCGUACGGCACG [U8C U47C A69C], the yeast fitness came to 0.714.
To GUUCCGUGGGCGUAUUGGUCACGCGUCUCCCUCCUAAGGAGAAGACUGCGGGUUCGAGUCCCGUACGGCACG [U8G A15U A20C A69C] belongs at most 0.5; to GUUCCGUCGGCGUAAUGGUAACGCGACUCCCUCCUAAGGAGAAGACUGCGGGUUCGAGUCCCGUACGGAACG [U8C U26A], 0.884.
